Data taken from ChEMBL document CHEMBL2163220 (J Med Chem, 2012).
Activity calls are given as the source filed them. No cut-off for these calls is given here.

Legend:
Format in all cases: functional, cell-based
PC-3 [1] = experiment: Antagonist activity at androgen receptor T887A mutant expressed in human PC3 cells assessed as reduction in DHT-induced receptor transactivation at 0.1 to 1 uM by luciferase reporter gene assay
In short: (§1)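 Full-length wild-type or mutant AR plasmid transiently transfected into PC-3 cells with MMTV-luc and Renilla luciferase reporters. Cells treated with DMSO vehicle or compound at 0.1 and 1 μM, alone or with 0.1 nM DHT. Luciferase read as relative luciferase units. Run in triplicate.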

LNCaP = experiment: Reduction in androgen receptor protein expression in human LNCAP cells incubated for 24 hrs by Western blotting
In short: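 LNCaP cells in complete medium were exposed to DMSO or compound at 1, 2.5 and 5 μM for 24 h. Western blot measured AR, maspin, caspase-3 activation and PARP cleavage, with β-actin as loading control.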

[2] = system: T1, Androgen receptor (Homo sapiens), P10275 [H875Y]; experiment: Antagonist activity at androgen receptor H874Y mutant expressed in human PC3 cells assessed as reduction in DHT-induced receptor transactivation at 0.1 to 1 uM by luciferase reporter gene assay; conditions: PC-3; in short: as §1
T1 sequence (whole entry): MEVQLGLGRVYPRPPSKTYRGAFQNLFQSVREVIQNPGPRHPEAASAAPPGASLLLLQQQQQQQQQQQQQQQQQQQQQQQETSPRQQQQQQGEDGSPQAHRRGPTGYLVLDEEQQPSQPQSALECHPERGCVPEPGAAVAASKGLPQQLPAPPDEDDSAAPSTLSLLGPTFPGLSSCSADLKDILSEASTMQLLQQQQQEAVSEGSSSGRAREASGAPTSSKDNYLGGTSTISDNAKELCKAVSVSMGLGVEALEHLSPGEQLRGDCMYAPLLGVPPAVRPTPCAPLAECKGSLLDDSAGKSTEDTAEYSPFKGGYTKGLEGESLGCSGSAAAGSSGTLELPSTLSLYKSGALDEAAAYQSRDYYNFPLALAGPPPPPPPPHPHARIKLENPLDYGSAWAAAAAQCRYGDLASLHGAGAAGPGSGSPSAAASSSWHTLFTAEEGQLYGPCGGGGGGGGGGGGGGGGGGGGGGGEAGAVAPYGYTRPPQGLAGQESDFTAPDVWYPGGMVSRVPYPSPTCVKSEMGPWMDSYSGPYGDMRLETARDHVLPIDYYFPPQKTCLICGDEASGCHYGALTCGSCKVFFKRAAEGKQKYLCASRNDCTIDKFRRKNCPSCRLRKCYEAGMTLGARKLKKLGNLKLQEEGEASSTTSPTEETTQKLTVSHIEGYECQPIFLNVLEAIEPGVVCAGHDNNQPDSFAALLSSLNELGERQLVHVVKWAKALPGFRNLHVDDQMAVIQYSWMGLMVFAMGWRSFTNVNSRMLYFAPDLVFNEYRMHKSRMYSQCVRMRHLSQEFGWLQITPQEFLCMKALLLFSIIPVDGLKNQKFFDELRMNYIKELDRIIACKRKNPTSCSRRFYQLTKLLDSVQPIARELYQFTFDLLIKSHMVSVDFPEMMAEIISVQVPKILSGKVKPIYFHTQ

PC-3 [3] = experiment: Effect on in Maspin expression in human PC3 cells deficient in wild type androgen receptor at 5 uM by luciferase reporter gene assay
In short: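 PC-3 cells were transfected with maspin-luc, with or without cotransfected AR. Cells were exposed to DMSO vehicle or compound at 2.5 and 5 μM. Luciferase activity was measured in triplicate.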

[4] = molecular target: T2, Glucocorticoid receptor (Homo sapiens) (UniProt P04150); experiment: Antagonist activity at glucocorticoid receptor expressed in human PC3 cells assessed as reduction in dexamethasone-induced receptor transactivation at 1 uM by luciferase reporter gene assay; conditions: PC-3
T2 sequence (whole entry): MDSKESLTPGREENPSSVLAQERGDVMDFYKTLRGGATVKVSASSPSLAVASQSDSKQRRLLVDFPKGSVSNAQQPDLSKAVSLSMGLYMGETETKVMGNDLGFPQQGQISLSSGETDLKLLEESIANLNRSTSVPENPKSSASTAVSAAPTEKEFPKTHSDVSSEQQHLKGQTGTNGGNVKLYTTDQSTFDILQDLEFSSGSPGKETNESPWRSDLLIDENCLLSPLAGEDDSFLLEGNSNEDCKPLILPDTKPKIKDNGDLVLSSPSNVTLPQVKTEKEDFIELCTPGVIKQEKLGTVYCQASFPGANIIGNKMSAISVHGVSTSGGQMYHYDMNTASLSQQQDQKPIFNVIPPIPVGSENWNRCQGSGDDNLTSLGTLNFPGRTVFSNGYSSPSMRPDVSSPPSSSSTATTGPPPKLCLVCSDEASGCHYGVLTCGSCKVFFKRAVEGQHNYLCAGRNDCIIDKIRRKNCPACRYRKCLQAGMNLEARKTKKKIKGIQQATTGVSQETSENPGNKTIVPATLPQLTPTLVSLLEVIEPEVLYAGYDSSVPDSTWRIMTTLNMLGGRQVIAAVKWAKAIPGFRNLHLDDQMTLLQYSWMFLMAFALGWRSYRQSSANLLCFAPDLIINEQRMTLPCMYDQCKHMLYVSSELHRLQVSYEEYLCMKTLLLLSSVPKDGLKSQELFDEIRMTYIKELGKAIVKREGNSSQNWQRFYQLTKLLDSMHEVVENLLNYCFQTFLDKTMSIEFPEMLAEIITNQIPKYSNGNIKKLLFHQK
In short: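 PC-3 cells express GR endogenously and were transfected only with the MMTV-luc reporter. Compound tested at 1 μM, alone or against transactivation induced by 10 nM dexamethasone. Read-out was luciferase reporter activity.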

- Activity [2]: inactive
- Activity [4]: inactive
SMILES: Cc1coc2c1C(=O)C(=O)c1c-2ccc2c1CCCC2(C)C [TANSHINONE IIA]
- Activity (PC-3 [1]): Active
- Activity (LNCaP): Dose-dependent effect
- Activity (PC-3 [3]): inactive
